A short description of the series: Toxicity liver stage against HepG2, at 10uM. The format is cell-based. More on the design: test concentration 10 uM, cell line HepG2-A16-CD81EGFP. Conditions: human, HepG2-A16-CD81EGFP cells; read-out: INHIBITION
An outline of the steps: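 Uninfected HepG2-A16-CD81EGFP cells, 3 × 10^3 per well, 1536-well, plated on prespotted compound at 10 μM final, parasite-free screening media added to match infected plates; puromycin 10 μM positive, DMSO 0.5% negative; run in parallel with 48 h PbLuc assay at 37 °C, 5% CO2; viability by CellTiter-Glo luminescence, normalized to controls.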
As to `COCCCNS(=O)(=O)c1ccc(N2CCCCS2(=O)=O)cc1`, the cytotoxicity at 10 µM worked out at 0.308%.

Turning to `CN(C)C(=O)c1cccc(CNc2ccc(C#N)cn2)c1`, the cytotoxicity at 10 µM was -4.73%.

With `CCN(CC)CCNC(=O)c1ccc(-n2ccc3ccccc32)s1`, the cytotoxicity at 10 µM turned out to be 8.01%. Turning to `CC(C)c1cccc(NC(=O)Cn2c(=O)n(C)c(=O)c3sccc32)c1`, the cytotoxicity at 10 µM was 42%. Turning to `COC(=O)c1cccc(C(=O)N2CCN(c3cccc(C)c3C)CC2)n1`, the cytotoxicity at 10 µM came to 79.9%. Next, `CC(C(=O)NN1CCOCC1)n1nc(C(F)(F)F)c(Cl)c1C1CC1` (stereo not given): -0.37%; `Cn1nc(C(=O)NC2CC2)cc1NC(=O)C1CC1`: -4.02%; `CCc1nccn1CC(=O)Nc1cccc(N2CCCC2)c1`: 17.1%. In the case of `Cc1cccnc1CN1CC[C@H](Oc2cccc(F)c2)[C@@](C)(O)C1`, the cytotoxicity at 10 µM is -5.77%. As for `CCn1cc(C(=O)N2CCOC(c3nc(-c4cccs4)no3)C2)cn1` (stereo not given), the cytotoxicity at 10 µM amounted to 2.91%. Turning to `CC(=O)N1C[C@@H](c2ccsc2)[C@@H]2CN(Cc3ccccc3Cl)CC[C@@H]21`, the cytotoxicity at 10 µM worked out at 3.16%. In the case of `O=C(CCC1CCCC1)N1CCC(c2ncc3c(n2)CCNC3)CC1`, the cytotoxicity at 10 µM is -3.91%. Regarding `Cc1nc(NS(=O)(=O)c2cccc(F)c2C)no1`, the cytotoxicity at 10 µM is 5.3%. With `Cn1nccc1C1CCN(Cc2ccn(-c3ccccc3)n2)CC1`, the cytotoxicity at 10 µM turned out to be 17.3%. As for `CS(=O)(=O)C1(C(=O)NC2CCc3nccn3C2)CCCC1` (stereo not given), the cytotoxicity at 10 µM is -14%. For the compound `O=C(c1cc(-c2ccccc2)nc2onc(C3CC3)c12)N1CC[C@H](O)C1`, the cytotoxicity at 10 µM was -36.7%. Next, `Fc1ccc(NCc2ccncc2)c(OC(F)F)c1`: 10.5%. In the case of `Cc1nc(CNC2CCc3nc(C(C)C)nn3C2)oc1C` (stereo not given), the cytotoxicity at 10 µM is -4.1%. As for `Cc1c(NCc2ccc(C#N)cc2)cccc1S(=O)(=O)NC1CC1`, the cytotoxicity at 10 µM is 20.9%.

Regarding `NC(=O)c1ccc(N2CCCCC2)c(NC(=O)c2ccc(F)cc2Cl)c1`, the cytotoxicity at 10 µM was -4.2%.

`O=C(c1cccnc1)N1CCCC1C1CCN(Cc2ccccc2)CC1` (stereo not given): the cytotoxicity at 10 µM is -3.24%. For `CCOC(=O)N1CCN(C(=O)c2sc(-c3ccccc3)nc2C)CC1` the value was -3.08%; for `O=S(=O)(NCC1COCCO1)c1ccc(C2CCCCC2)cc1` (stereo not given), 27.5%; for `Cc1cc(C)c(CNC(=O)NCC2Cc3ccccc3O2)c(=O)[nH]1` (stereo not given), -5.21%. Take `COc1ccc(C(C)NC(=O)N2CCNC(=O)CC2)cc1F` (stereo not given): the cytotoxicity at 10 µM was determined as 13.5%. Take `Cc1ncccc1CNCC1COC2(CCCCC2)O1` (stereo not given): the cytotoxicity at 10 µM is -149%. `CO[C@H]1CN(C(=O)OC(C)(C)C)CC1NCc1ccco1` (stereo not given in full): the cytotoxicity at 10 µM is -46.9%. Take `O=C(c1ccccc1)N1CCCN(C(=O)c2ncncc2Cl)CC1`: the cytotoxicity at 10 µM was found to be 4.26%. For the compound `CNC(=O)c1c(C)cccc1NCc1noc(C2CC2)n1`, the cytotoxicity at 10 µM was 29.7%.

On to `Cn1ccc(NC(=O)NC2CCCN(c3ccccc3Cl)C2=O)n1` (stereo not given), for which the cytotoxicity at 10 µM was -49.4%.

`COc1ccc(CN(C)c2nc3c(cnn3C)c(=O)[nH]2)c(OC)c1`: the cytotoxicity at 10 µM came to 58.9%. Regarding `CN(C)Cc1noc2c1CN(Cc1ccc[nH]1)CC2`, the cytotoxicity at 10 µM turned out to be 7.01%. As for `O=C([C@H]1COC[C@H]2CN(C3CCCC3)C[C@H]21)N1CCOCC1`, the cytotoxicity at 10 µM was -105%. For the compound `CCc1cc(N(C)Cc2ccnc(C)c2)n2nc(C)c(C)c2n1`, the cytotoxicity at 10 µM was 61.6%. Take `Cc1nc(CN2CCN(c3nc4c(s3)c(C)nn4C)CC2)cs1`: the cytotoxicity at 10 µM stood at 15.6%. Regarding `C[C@@H]1CN(C2(C(=O)N3CCSCC3)Cc3ccccc3C2)C[C@H](C)O1`, the cytotoxicity at 10 µM turned out to be 0.66%. For the compound `Oc1cccc(CN2CCN(c3nccc(CCC(F)(F)F)n3)CC2)c1`, the cytotoxicity at 10 µM is -18.7%. For `O=C(c1coc(COc2cccc3cnccc23)n1)N1CCSCC1`, the cytotoxicity at 10 µM was -77.9%.

On to `COCCNc1ncnc2c1CCN(C(=O)CC1CCC(=O)N1)CC2` (stereo not given), for which the cytotoxicity at 10 µM was 1.15%. For the compound `Cc1ccc(NCCCNC(=O)C2CCCN(Cc3ccco3)C2)nc1` (stereo not given), the cytotoxicity at 10 µM was 3.15%. Turning to `CCn1ccc(C(=O)N2CCCN(Cc3ccccc3F)CC2)cc1=O`, the cytotoxicity at 10 µM turned out to be 9.47%. With `Cc1noc(C)c1CN(C)c1ncnc2onc(C)c12`, the cytotoxicity at 10 µM is -20.7%.

On to `Cc1cc(CC(C)NC(=O)Cc2cc(F)ccc2C)[nH]n1` (stereo not given), for which the cytotoxicity at 10 µM was -42.9%. In the case of `CCc1cnc(N)nc1NCc1ccc(OC)cc1OC`, the cytotoxicity at 10 µM came to 14.7%. Take `O=C1CN(Cc2cnc3c(-c4ccccc4)cnn3c2)CCCN1`: the cytotoxicity at 10 µM turned out to be 3.32%.

As for `NCC(=O)N1CCCCC1c1ccc(F)cc1` (stereo not given), the cytotoxicity at 10 µM is -43.4%.

As to `CCC[C@H]1CN(Cc2cc(C#N)n(C)c2C)C[C@@H]1N(C)C`, the cytotoxicity at 10 µM is -152%. Take `O=C(c1csnn1)N1CCc2[nH]nc(COc3cccc(Cl)c3)c2C1`: the cytotoxicity at 10 µM is -60%. For `Nc1cc(N2CCC(c3cc(Cc4ccccc4)n[nH]3)CC2)ccn1` the value was 24.6%; for `Cc1nc2ccccc2n1Cc1cc(C(=O)N2C[C@@H](C)O[C@@H](C)C2)no1`, 25.7%; for `CN1CC2(CCN(CCOCCO)CC2)CC(c2ccccc2)C1=O` (stereo not given), -9.88%.

`Cc1cnc(C)c(N2CCN(Cc3ccc(C)c(C)c3)CC2)n1`: the cytotoxicity at 10 µM turned out to be 6.68%. Next, `Cc1ncsc1CN1C[C@H](NC(=O)C2CCOCC2)[C@@H](C(C)C)C1`: 6.67%.

For `Cc1cc(CC2COc3ccccc3C2)cnc1N` (stereo not given), the cytotoxicity at 10 µM turned out to be 0.873%. For the compound `C=Cc1ccc(C(=O)N2CCCC(Nc3ccc(OC)cc3)C2)cc1` (stereo not given), the cytotoxicity at 10 µM was -12%. In the case of `CN(C(=O)c1ccccn1)c1nc2c(s1)CCc1c-2cnn1C`, the cytotoxicity at 10 µM is 11.7%. As for `Cc1cc(C)c2cc(CNCc3ccccc3)c3nn(C)c(=O)n3c2c1`, the cytotoxicity at 10 µM is -1.47%. For `CC1CN(C)CCN1C(=O)c1cnn(-c2cccc(Cl)c2)c1` (stereo not given) the value was -8.68%.

Take `c1ccc(CCCN2CCN(c3ccc4nncn4n3)CC2)cc1`: the cytotoxicity at 10 µM was found to be 4.2%. As for `O=C(c1cc(C2CC2)[nH]n1)N1CCN(Cc2ccc(Cl)cc2)CC1`, the cytotoxicity at 10 µM came to 37.2%. Consider `CCc1nc(CN2CCCN(C(=O)CCc3ccco3)CC2)cs1`, for which the cytotoxicity at 10 µM amounted to 1.42%.

Consider `O=C(NCC1CCC2(CCNCC2)CO1)c1cnccn1` (stereo not given), for which the cytotoxicity at 10 µM turned out to be 9.51%.

`CCOc1cc(CN[C@@H]2COC[C@H]2Cc2cc(C)no2)ccc1O`: the cytotoxicity at 10 µM worked out at 14.8%. In the case of `CCN(CC)[C@@H]1CN(C(=O)c2ccc(C#N)cc2)[C@@H]2CCCO[C@H]12`, the cytotoxicity at 10 µM was -151%. In the case of `CN(C)C(=O)CN1CCc2ncnc(NC3CCC3)c2CC1`, the cytotoxicity at 10 µM was -94.4%. In the case of `Cc1nc(C2(O)CCCNCC2)sc1CCOc1ccc(Cl)cc1` (stereo not given), the cytotoxicity at 10 µM is 12.7%. With `Cc1ccc2c(n1)N(CCN(C)C)CCN(C(=O)c1cccs1)C2`, the cytotoxicity at 10 µM was -69.8%. On to `CN(C)[C@@H]1CCN(C(=O)Cc2cccs2)[C@H]1Cc1ccncc1`, for which the cytotoxicity at 10 µM was -70.1%. For `NC(=O)N1CCc2cc(C(=O)O)c(-c3ccsc3)nc2CC1` the value was 18.3%.

On to `CCC1=NN2C(=N)C(=Cc3cccn3-c3cccc(Cl)c3)C(=O)N=C2S1`, for which the cytotoxicity at 10 µM was -5.7%.

For the origin of these results see ChEMBL document CHEMBL4513216, “Probing the Open Global Health Chemical Diversity Library for Multistage-Active Starting Points for Next-Generation Antimalarials” (ACS Infect Dis, 2020).
